# Data: ChEMBL document CHEMBL1136225, “Selective 3-amino-2-pyridinone acetamide thrombin inhibitors incorporating weakly basic partially saturated heterobicyclic P1-arginine mimetics” (Bioorg Med Chem Lett, 2003)
# Columns and labels:
# [1] = pKa value was determined; type: physicochemical
# Prothrombin = Prothrombin (Homo sapiens, UniProt P00734); experiment: Inhibitory activity against thrombin
# Procedure, shortened: (§1)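 Amidolytic enzyme assays with chromogenic substrates for thrombin, trypsin and factor Xa; Ki derived from IC50 by Cheng–Prusoff, or from reaction velocity equations with and without inhibitor using the relevant Km.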
# Homo sapiens [2] = species: Homo sapiens; experiment: Concentration required to double the thrombin time in human plasma; type: functional
# Procedure, shortened: (§2)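 Standard clotting assays (APTT, PT and TT) run in human plasma; value is the inhibitor concentration required to double each clotting time.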
# Homo sapiens [3] = species: Homo sapiens; experiment: Concentration required to double the activated partial thromboplastin time in human plasma; type: functional; procedure, shortened: as §2
# Coagulation factor X = Coagulation factor X (Homo sapiens, UniProt P00742); experiment: Inhibitory activity against coagulation factor X; procedure, shortened: as §1
# Homo sapiens [4] = species: Homo sapiens; experiment: Concentration required to double the prothrombin time in human plasma; type: functional; procedure, shortened: as §2
# [5] = target: T1, Serine protease 1 (Bos taurus) (UniProt P00760); experiment: Selectivity for inhibition of thrombin to that of trypsin
# T1 sequence (whole entry): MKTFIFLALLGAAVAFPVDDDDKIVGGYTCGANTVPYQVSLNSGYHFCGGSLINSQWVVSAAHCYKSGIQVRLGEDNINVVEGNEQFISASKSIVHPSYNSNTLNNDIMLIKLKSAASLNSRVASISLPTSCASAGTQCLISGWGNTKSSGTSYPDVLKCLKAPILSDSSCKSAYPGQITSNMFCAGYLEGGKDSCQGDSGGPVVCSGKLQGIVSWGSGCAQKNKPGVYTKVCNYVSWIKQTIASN
# Procedure, shortened: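 Selectivity expressed as Ki(trypsin)/Ki(thrombin), with both Ki values from chromogenic-substrate amidolytic assays.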
# Serine protease 1 [6] = target: T2, Serine protease 1 (Bos taurus, UniProt P00760); experiment: Inhibitory activity against Trypsin; procedure, shortened: as §1
# T2 sequence (P00760 whole entry): T1 sequence (whole entry)
# Serine protease 1 [7] = target: T2, Serine protease 1; experiment: Inhibitory activity was evaluated against Trypsin; Inactive; procedure, shortened: as §1
# Serine protease 1 [8] = target: T2, Serine protease 1; experiment: Inhibitory activity against Trypsin; Inactive; procedure, shortened: as §1
# Coagulation factor X, sequence (P00742 41-179 limits assumed): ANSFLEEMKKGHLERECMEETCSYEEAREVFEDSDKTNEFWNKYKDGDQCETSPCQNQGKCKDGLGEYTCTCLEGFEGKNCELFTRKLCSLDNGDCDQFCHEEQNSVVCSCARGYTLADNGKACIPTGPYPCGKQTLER
# Coagulation factor X, sequence (P00742 235-488 limits assumed): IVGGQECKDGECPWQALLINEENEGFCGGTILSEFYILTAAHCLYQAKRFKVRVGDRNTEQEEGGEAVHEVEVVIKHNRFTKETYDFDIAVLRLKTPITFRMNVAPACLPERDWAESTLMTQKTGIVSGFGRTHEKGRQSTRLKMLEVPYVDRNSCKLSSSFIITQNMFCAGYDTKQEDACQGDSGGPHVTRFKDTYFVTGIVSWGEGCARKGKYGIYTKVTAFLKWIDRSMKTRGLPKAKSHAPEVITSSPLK
pKa [1],Ki (Prothrombin),Ki (Coagulation factor X),Selectivity [5],Ki (Serine protease 1 [6]),Ki (Serine protease 1 [7]),Ki (Serine protease 1 [8]),SMILES,Concentration (Homo sapiens [2]),Concentration (Homo sapiens [3]),Concentration (Homo sapiens [4])
6.1,–,–,–,–,–,–,Cc1ccc(NS(=O)(=O)Cc2ccccc2)c(=O)n1CC(=O)NC1CCc2nc(N)sc2C1 (stereo unspecified),–,–,–
–,0.0087 µM,–,–,–,–,–,Cc1ccc(NS(=O)(=O)Cc2ccccc2)c(=O)n1CC(=O)NCc1ccc2[nH]ncc2c1,–,–,–
3.2,–,90.2 µM,32,807 µM,–,–,Cc1ccc(NS(=O)(=O)Cc2ccccc2)c(=O)n1CC(=O)NC1CCc2nn(C)cc2C1 (stereo unspecified),375 µM,> 200 µM,> 400 µM
3.6,11.8 µM,95 µM,47,557 µM,–,–,Cc1ccc(NS(=O)(=O)Cc2ccccc2)c(=O)n1CC(=O)NCC1CCc2nn(C)cc2C1 (stereo unspecified),105 µM,318 µM,> 400 µM
4,0.17 µM,103 µM,–,–,Not Active,–,Cc1ccc(NS(=O)(=O)Cc2ccccc2)c(=O)n1CC(=O)NCC1CCc2n[nH]cc2C1 (stereo unspecified),5.2 µM,20.5 µM,30.6 µM
3.7,–,99 µM,93,–,–,–,Cc1ccc(NS(=O)(=O)Cc2ccccc2)c(=O)n1CC(=O)NC1CCc2n[nH]cc2C1 (stereo unspecified),105 µM,272 µM,> 400 µM
–,2.5 µM,106 µM,–,–,–,–,Cc1ccc(NS(=O)(=O)Cc2ccccc2)c(=O)n1CC(=O)NCC1CCc2nc(N)sc2C1 (stereo unspecified),44 µM,121 µM,334 µM
–,6.9 µM,87.3 µM,–,–,–,640 µM,Cc1ccc(NS(=O)(=O)Cc2ccccc2)c(=O)n1CC(=O)NCC1CCc2nc(N)ncc2C1 (stereo unspecified),84 µM,219 µM,> 400 µM
